Read-outs that look alike come from different tables or passages of the source. Non-standard residues stand in square brackets, D forms with d. Residues, ends and D or L forms follow the SMILES beside them. *: point of attachment. X1 = COC1=CC(=O)N(C(=O)[C@@H](O*)C(C)C)[C@H]1Cc1ccccc1; NMe2Val = CC(C)[C@@H](C(=O)*)N(C)C; NMeV = CN[C@H](C(=O)O)C(C)C; Cbz = O=C(OCc1ccccc1)*; NHtBu = CC(C)(C)N*
Assays:
[1] = tested on: CCRF-CEM leukemia cells; test: cells; format: cell-based, human; conditions: for -fold difference in IC50 (+ BCPP versus − BCPP) / IC50: 24 h; for IC50: read-out: IC50 − BCPP
[2] = biological target: purified bovine brain tubulin (Bos taurus, UniProt P81947+Q6B856); test: Inhibition of tubulin assembly; format: biochemical
[3] = tested on: Burkitt lymphoma CA46 cells; test: Inhibition of growth of CA46 cells; format: cell-based, human
Procedure, shortened: (§1)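 Suspension lines were grown in RPMI 1640 with 5% fetal bovine serum (10% for CA46) at 37°C in humidified 5% CO₂. Test compound was added in DMSO (0.1% final) at varying concentrations. Growth was measured as cell number with a particle counter, and the IC₅₀ was derived from it.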

[4] = tested on: P-glycoprotein; conditions: ref Aherne et al., 1996; cited from earlier work
[5] = tested on: SR cells; test: Inhibition of cell growth, SR cells; format: cell-based, human; conditions: mean ± S.D.
Procedure, shortened: as §1

[6] = tested on: CCRF-CEM cells; test: Inhibition of cell growth, CCRF-CEM cells; format: cell-based, human; conditions: mean ± S.D.
Procedure, shortened: as §1

[7] = tested on: K-562 cells; test: Inhibition of cell growth, K-562 cells; format: cell-based, human; conditions: mean ± S.D.
Procedure, shortened: as §1

[8] = tested on: MOLT-4 cells; test: Inhibition of cell growth, MOLT-4 cells; format: cell-based, human; conditions: mean ± S.D.
Procedure, shortened: as §1

[9] = tested on: RPMI-8226 cells; test: Inhibition of cell growth, RPMI-8226 cells; format: cell-based, human; conditions: mean ± S.D.
Procedure, shortened: as §1

[10] = tested on: SR cells; test: [^3H]Tasidotin uptake and metabolism, SR cells; format: in vitro ADME, human; conditions: 0.1 μM [^3H]tasidotin, 16 h
Procedure, shortened: (§2)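 Log-phase cells at ~10⁶ cells/ml were given 0.1 μM [³H]test compound for 16 h (CA46 also 5 min). Cells were centrifuged, washed twice in PBS pH 7.2 and sonicated in water. Extracts were boiled 5 min, clarified, and precipitated with 3 volumes of ethanol. Radiolabel and protein were measured in supernatants and pellets. Supernatants in 0.1% TFA were run on C18 HPLC (10–60% acetonitrile, 10 min, 40°C) with in-line radioactivity detection and peak areas. Pellet label was taken as protein-incorporated proline.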

[11] = tested on: CCRF-CEM cells; test: [^3H]Tasidotin uptake and metabolism, CCRF-CEM cells; format: in vitro ADME, human; conditions: 0.1 μM [^3H]tasidotin, 16 h
Procedure, shortened: as §2

[12] = tested on: CA46 Burkitt lymphoma cells; test: [^3H]Tasidotin uptake and metabolism, CA46 cells; format: in vitro ADME, human; conditions: 0.1 μM [^3H]tasidotin
[13] = tested on: K-562 cells; test: [^3H]Tasidotin uptake and metabolism, K-562 cells; format: in vitro ADME, human; conditions: 0.1 μM [^3H]tasidotin, 16 h
Procedure, shortened: as §2

[14] = tested on: MOLT-4 cells; test: [^3H]Tasidotin uptake and metabolism, MOLT-4 cells; format: in vitro ADME, human; conditions: 0.1 μM [^3H]tasidotin, 16 h
Procedure, shortened: as §2

[15] = tested on: RPMI-8226 cells; test: [^3H]Tasidotin uptake and metabolism, RPMI-8226 cells; format: in vitro ADME, human; conditions: 0.1 μM [^3H]tasidotin, 16 h
Procedure, shortened: as §2

[16] = tested on: HL-60 (TB) cells
[17] = tested on: NCI/ADR-RES; conditions: multidrug resistant, P-glycoprotein expressing
[18] = tested on: MDA-MB-435 line
[19] = tested on: HS 578-T line
[20] = tested on: HL-60 (TB) cells; remark: listed apart in the source
[21] = tested on: SR, CCRF-CEM, and HL-60 (TB)
[22] = tested on: CA46, K-562, MOLT-4, and RPMI-8226; conditions: less sensitive cell lines, 0.1 μM [^3H]tasidotin, 16 h
[23] = tested on: SR, CCRF-CEM, and HL-60 (TB); remark: listed apart in the source
[24] = tested on: CA46, K-562, MOLT-4, and RPMI-8226
[25] = read-out: IC50 Growth of CA46 Cells, 48-h incubation at 37°C, increase in cell number
[26] = 16 h, % of supernatant radiolabel

purified bovine brain tubulin, sequence (P81947 whole entry): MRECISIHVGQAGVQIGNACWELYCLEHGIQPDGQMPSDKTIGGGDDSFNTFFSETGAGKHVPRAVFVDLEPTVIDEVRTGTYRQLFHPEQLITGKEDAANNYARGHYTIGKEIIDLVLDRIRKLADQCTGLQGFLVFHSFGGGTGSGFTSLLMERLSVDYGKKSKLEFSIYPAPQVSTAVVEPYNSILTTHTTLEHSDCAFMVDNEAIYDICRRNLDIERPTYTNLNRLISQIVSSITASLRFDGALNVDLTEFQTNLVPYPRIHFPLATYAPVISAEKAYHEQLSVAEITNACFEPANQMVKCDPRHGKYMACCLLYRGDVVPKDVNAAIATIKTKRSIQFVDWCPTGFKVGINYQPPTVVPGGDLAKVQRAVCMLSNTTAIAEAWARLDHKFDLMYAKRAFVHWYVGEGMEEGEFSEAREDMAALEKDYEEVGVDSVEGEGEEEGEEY
purified bovine brain tubulin, sequence (Q6B856 whole entry): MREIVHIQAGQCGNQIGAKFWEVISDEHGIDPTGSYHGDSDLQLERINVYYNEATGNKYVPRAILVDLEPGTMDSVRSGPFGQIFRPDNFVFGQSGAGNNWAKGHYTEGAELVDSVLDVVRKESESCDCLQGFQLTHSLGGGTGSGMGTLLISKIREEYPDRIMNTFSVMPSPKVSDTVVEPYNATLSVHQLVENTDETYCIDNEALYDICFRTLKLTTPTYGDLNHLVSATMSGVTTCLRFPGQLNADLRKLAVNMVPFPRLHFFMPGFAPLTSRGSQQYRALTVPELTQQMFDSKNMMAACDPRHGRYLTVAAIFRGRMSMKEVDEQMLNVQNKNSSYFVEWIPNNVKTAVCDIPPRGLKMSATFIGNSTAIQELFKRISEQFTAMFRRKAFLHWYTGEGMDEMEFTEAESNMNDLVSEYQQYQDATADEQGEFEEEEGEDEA

## O=C[C@@H]1CCCN1C(=O)[C@@H]1CCCN1C(=O)OCc1ccccc1 [BCPP, N-benzyloxycarbonylprolylprolinal] (Cbz-Pro-Pro-aldehyde)
[1]; CCRF-CEM cells, 12.5 μM BCPP
  Effect of BCPP itself on the growth of the cells: negligible effects

## COc1ccc(/C=C\c2cc(OC)c(OC)c(OC)c2)cc1O [Combretastatin A-4]
[1]; CCRF-CEM cells, 12.5 μM BCPP
  Effect of BCPP on the inhibition of CCRF-CEM cell growth by the drug: no effect
  -fold difference in IC50 (+ BCPP versus − BCPP): 0.8 -fold
[1]; Homo sapiens, CCRF-CEM
  IC50: 2.3 ± 0.3 nM

## CC[C@H](C)[C@@H]([C@@H](CC(=O)N1CCC[C@H]1[C@H](OC)[C@@H](C)C(=O)N[C@@H](Cc1ccccc1)c1nccs1)OC)N(C)C(=O)[C@@H](NC(=O)[C@H](C(C)C)N(C)C)C(C)C [Dolastatin 10, reference compound]
[2]
  IC50: 800 ± 100 nM
[3]; [25]
  IC50: 0.03 nM

## COC1=CC(=O)N(C(=O)[C@@H](OC(=O)[C@@H]2CCCN2C(=O)[C@@H]2CCCN2C(=O)[C@H](C(C)C)N(C)C(=O)[C@@H](NC(=O)[C@H](C(C)C)N(C)C)C(C)C)C(C)C)[C@H]1Cc1ccccc1 [Dolastatin 15, reference compound] (NMe2Val-V[NMeV]PP-X1)
[2]
  IC50: 5600 ± 900 nM
[3]; [25]
  IC50: 3 nM
[4]
  P-glycoprotein substrate: P-glycoprotein substrate

## CN(Cc1cnc2nc(N)nc(N)c2n1)c1ccc(C(=O)N[C@@H](CCC(=O)O)C(=O)O)cc1 [Methotrexate]
[1]; CCRF-CEM cells, 12.5 μM BCPP
  Effect of BCPP on the inhibition of CCRF-CEM cell growth by the drug: no effect
  -fold difference in IC50 (+ BCPP versus − BCPP): 1.1 -fold
[1]; Homo sapiens, CCRF-CEM
  IC50: 7.3 ± 0.8 nM

## CC(C)[C@H](NC(=O)[C@H](C(C)C)N(C)C)C(=O)N(C)[C@H](C(=O)N1CCC[C@H]1C(=O)N1CCC[C@H]1C(=O)NC(C)(C)C)C(C)C [Tasidotin] (NMe2Val-V[NMeV]PP-NHtBu)
[2]
  IC50: 10000 ± 400 nM
[2]; ratio of tubulin assembly IC50 values
  Fold less active as inhibitor of tubulin assembly than dolastatin 10: more than 12 -fold
[3]; CA46 cells (Table 2), mean ± S.D.
  IC50: 100 ± 5 nM
[3]; [25]
  IC50: 100 ± 5 nM
[5]
  IC50: 20 ± 1 nM
[6]
  IC50: 30 ± 7 nM
[7]
  IC50: 230 ± 30 nM
[8]
  IC50: 230 ± 30 nM
[9]
  IC50: 300 ± 20 nM
[1]; CCRF-CEM cells, 12.5 μM BCPP
  -fold difference in IC50 (+ BCPP versus − BCPP): 30 -fold
[1]; CCRF-CEM cells, without BCPP, cell number
  IC50: 40 ± 10 nM
[10]
  Free Proline in Supernatant: 5.0 fmol / μg cell protein
  Proline from Pellets: 9.8 fmol / μg cell protein
  Total Proline in Supernatant (All Forms): 51 ± 9%
  Total Tasidotin-Derived Proline (Total Tasidotin Uptake): 20 ± 5 fmol / μg cell protein
[10]; % of supernatant radiolabel
  Free Proline in Supernatant: 49%
  Proline in P5 in Supernatant: 51 ± 7%
[11]
  Free Proline in Supernatant: 11.5 fmol / μg cell protein
  Total Proline in Supernatant (All Forms): 52 ± 4%
  Total Tasidotin-Derived Proline (Total Tasidotin Uptake): 24 ± 9 fmol / μg cell protein
[11]; % of supernatant radiolabel
  Free Proline in Supernatant: 48%
  Proline in P5 in Supernatant: 62 ± 10%
[12]; 5 min
  Soluble intracellular radiolabel remaining as tasidotin: Approximately 48%
  Soluble intracellular radiolabel with the mobility of P5: approximately 17%
  Soluble radiolabel that had undergone further metabolism (unbound proline peak): approximately 35%
[12]; 16 h
  Free Proline in Supernatant: 2.8 fmol / μg cell protein
  Proline from Pellets: 7.1 fmol / μg cell protein
  Total Proline in Supernatant (All Forms): 41 ± 1%
  Total Tasidotin-Derived Proline (Total Tasidotin Uptake): 12 ± 0.6 fmol / μg cell protein
[12]; [26]
  Free Proline in Supernatant: 58%
  Proline in P5 in Supernatant: 42 ± 10%
[12]; 96 h
  Radiolabel in the unbound proline peak: approximately 38%
  Radiolabel remaining as tasidotin: approximately 6%
  Total radiolabel with the mobility of P5: approximately 56%
[13]
  Free Proline in Supernatant: 4.2 fmol / μg cell protein
  Proline from Pellets: 9.0 fmol / μg cell protein
  Total Proline in Supernatant (All Forms): 42 ± 9%
  Total Tasidotin-Derived Proline (Total Tasidotin Uptake): 15.5 ± 2 fmol / μg cell protein
[13]; % of supernatant radiolabel
  Free Proline in Supernatant: 64%
  Proline in P5 in Supernatant: 36 ± 6%
[14]
  Free Proline in Supernatant: 3.5 fmol / μg cell protein
  Proline from Pellets: 7.0 fmol / μg cell protein
  Total Proline in Supernatant (All Forms): 46 ± 7%
  Total Tasidotin-Derived Proline (Total Tasidotin Uptake): 13 ± 3 fmol / μg cell protein
[14]; % of supernatant radiolabel
  Free Proline in Supernatant: 59%
  Proline in P5 in Supernatant: 41 ± 9%
[15]
  Free Proline in Supernatant: 1.6 fmol / μg cell protein
  Proline from Pellets: 5.8 fmol / μg cell protein
  Total Proline in Supernatant (All Forms): 31 ± 5%
  Total Tasidotin-Derived Proline (Total Tasidotin Uptake): 8.4 ± 3 fmol / μg cell protein
[15]; % of supernatant radiolabel
  Free Proline in Supernatant: 61%
  Proline in P5 in Supernatant: 39 ± 5%
[16]
  IC50: 36 ± 6 nM
[17]
  IC50: > 1000 nM
[18]
  IC50: 4 nM
[19]
  IC50: 200 nM
[20]
  Proline from Pellets: 12.4 fmol / μg cell protein
  Total Proline in Supernatant (All Forms): 54 ± 10%
  Total Tasidotin-Derived Proline (Total Tasidotin Uptake): 27 ± 3 fmol / μg cell protein
[21]
  Intracellular P5: 5.2-7.7 fmol/μg cell protein
  Share of total uptake as P5, average: 29%
  Share of total uptake as proline, average: 71%
[22]
  Share of total uptake as P5, average: 16%
  Share of total uptake as proline, average: 84%
  Total uptake, average: 12 fmol/μg of cell protein
[23]
  IC50: 20 to 36 nM
[24]
  IC50: 100 to 300 nM

Reference: article PMC2635573 (Molecular pharmacology, 2008)
